Reference: ChEMBL document CHEMBL1944580, “Synthesis of novel sulfonamide-1,2,4-triazoles, 1,3,4-thiadiazoles and 1,3,4-oxadiazoles, as potential antibacterial and antifungal agents. Biological evaluation and conformational analysis studies” (2012)
Values after ≈ are worked out from the molar mass of the structure shown.

What was measured:
Bacillus cereus [1] = experiment: Antibacterial activity against Bacillus cereus clinical isolate after 24 hrs by micro dilution method; type: functional
Summary of the method: (§1)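 Microdilution MIC in 96-well plates. Bacterial suspensions adjusted in sterile saline to 1.0 × 10^5 CFU/ml, giving 1.0 × 10^4 cfu per well in LB broth. Compounds tested at up to 1 mg/ml. Plates incubated 24 h. MIC taken as the lowest concentration with no visible growth under a binocular microscope. OD at 655 nm was also read against a blank and the positive control. Streptomycin and ampicillin were the positive controls.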

Enterobacter cloacae [2] = experiment: Antibacterial activity against Enterobacter cloacae human isolate after 24 hrs by micro dilution method; type: functional; summary of the method: as §1
Enterobacter cloacae [3] = experiment: Antibacterial activity against Enterobacter cloacae human isolate treated for 24 hrs followed by sub-cultivated for 72 hrs by micro dilution method; type: functional
Summary of the method: (§2)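 2 µl from each well was serially subcultured into 100 µl fresh broth per well and incubated a further 72 h. MBC is the lowest concentration with no visible growth, taken as 99.5% killing of the original inoculum. Streptomycin and ampicillin were the positive controls.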

Aspergillus flavus [4] = experiment: Antifungal activity against Aspergillus flavus ATCC 9643 treated for 72 hrs followed by sub-cultivated for 5 days by serial dilution method; type: functional
Summary of the method: (§3)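 MFC obtained after the 72 h, 28 °C malt-broth microdilution (spore inoculum about 1.0 × 10^5 per well, compounds from 1 mg/ml DMSO). 2 µl was serially subcultured into 100 µl broth per well and incubated a further 5 days at 28 °C. MFC is the lowest concentration with no visible growth, taken as 99.5% killing of the original inoculum.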

Pseudomonas aeruginosa [5] = experiment: Antibacterial activity against Pseudomonas aeruginosa ATCC 27853 after 24 hrs by micro dilution method; type: functional; conditions: ATCC 27853, 24 h; summary of the method: as §1
Trichoderma viride [6] = experiment: Antifungal activity against Trichoderma viride IAM 5061 treated for 72 hrs followed by sub-cultivated for 5 days by serial dilution method; type: functional; summary of the method: as §3
Micrococcus flavus [7] = experiment: Antibacterial activity against Micrococcus flavus ATCC 10240 after 24 hrs by micro dilution method; type: functional; conditions: ATCC 10240, 24 h; summary of the method: as §1
Listeria monocytogenes [8] = experiment: Antibacterial activity against Listeria monocytogenes NCTC 7973 after 24 hrs by micro dilution method; type: functional; conditions: NCTC 7973, 24 h; summary of the method: as §1
Fulvia fulva [9] = experiment: Antifungal activity against Fulvia fulva after 72 hrs by serial dilution method; type: functional
Summary of the method: (§4)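 Modified microdilution MIC. Spores were washed from malt agar cultures with sterile 0.85% saline containing 0.1% Tween 80 and adjusted to about 1.0 × 10^5 per 100 µl well in malt broth. Compounds were dissolved in DMSO (1 mg/ml). Plates incubated 72 h at 28 °C. MIC is the lowest concentration with no visible growth under a binocular microscope. Bifonazole and ketoconazole were the references.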

Fulvia fulva [10] = experiment: Antifungal activity against Fulvia fulva treated for 72 hrs followed by sub-cultivated for 5 days by serial dilution method; type: functional; summary of the method: as §3
Escherichia coli [11] = experiment: Antibacterial activity against Escherichia coli ATCC 35210 after 24 hrs by micro dilution method; type: functional; conditions: ATCC 35210, 24 h; summary of the method: as §1
Aspergillus versicolor [12] = experiment: Antifungal activity against Aspergillus versicolor ATCC 11730 after 72 hrs by serial dilution method; type: functional; conditions: ATCC 11730, 72 h; summary of the method: as §4
Aspergillus niger [13] = experiment: Antifungal activity against Aspergillus niger ATCC 6275 treated for 72 hrs followed by sub-cultivated for 5 days by serial dilution method; type: functional; summary of the method: as §3
Penicillium ochrochloron [14] = experiment: Antifungal activity against Penicillium ochrochloron ATCC 9112 treated for 72 hrs followed by sub-cultivated for 5 days by serial dilution method; type: functional; summary of the method: as §3
Bacillus cereus [15] = experiment: Antibacterial activity against Bacillus cereus clinical isolate treated for 24 hrs followed by sub-cultivated for 72 hrs by micro dilution method; type: functional; summary of the method: as §2
Aspergillus niger [16] = experiment: Antifungal activity against Aspergillus niger ATCC 6275 after 72 hrs by serial dilution method; type: functional; conditions: ATCC 6275, 72 h; summary of the method: as §4
Talaromyces funiculosus [17] = experiment: Antifungal activity against Penicillium funiculosum ATCC 36839 treated for 72 hrs followed by sub-cultivated for 5 days by serial dilution method; type: functional; summary of the method: as §3
Aspergillus fumigatus [18] = experiment: Antifungal activity against Aspergillus fumigatus human isolate after 72 hrs by serial dilution method; type: functional; summary of the method: as §4
Micrococcus flavus [19] = experiment: Antibacterial activity against Micrococcus flavus ATCC 10240 treated for 24 hrs followed by sub-cultivated for 72 hrs by micro dilution method; type: functional; summary of the method: as §2
Staphylococcus aureus [20] = experiment: Antibacterial activity against Staphylococcus aureus ATCC 6538 after 24 hrs by micro dilution method; type: functional; conditions: ATCC 6538, 24 h; summary of the method: as §1
Salmonella typhimurium [21] = experiment: Antibacterial activity against Salmonella Typhimurium ATCC 13311 treated for 24 hrs followed by sub-cultivated for 72 hrs by micro dilution method; type: functional, Salmonella enterica subsp. enterica serovar Typhimurium; conditions: Salmonella enterica; summary of the method: as §2
Listeria monocytogenes [22] = experiment: Antibacterial activity against Listeria monocytogenes NCTC 7973 treated for 24 hrs followed by sub-cultivated for 72 hrs by micro dilution method; type: functional; summary of the method: as §2
Penicillium ochrochloron [23] = experiment: Antifungal activity against Penicillium ochrochloron ATCC 9112 after 72 hrs by serial dilution method; type: functional; conditions: ATCC 9112, 72 h; summary of the method: as §4
Staphylococcus aureus [24] = experiment: Antibacterial activity against Staphylococcus aureus ATCC 6538 treated for 24 hrs followed by sub-cultivated for 72 hrs by micro dilution method; type: functional; summary of the method: as §2
Trichoderma viride [25] = experiment: Antifungal activity against Trichoderma viride IAM 5061 after 72 hrs by serial dilution method; type: functional; conditions: IAM 5061, 72 h; summary of the method: as §4
Aspergillus flavus [26] = experiment: Antifungal activity against Aspergillus flavus ATCC 9643 after 72 hrs by serial dilution method; type: functional; conditions: ATCC 9643, 72 h; summary of the method: as §4
Salmonella typhimurium [27] = experiment: Antibacterial activity against Salmonella Typhimurium ATCC 13311 after 24 hrs by micro dilution method; type: functional, Salmonella enterica subsp. enterica serovar Typhimurium; conditions: Salmonella enterica, ATCC 13311, 24 h; summary of the method: as §1
Aspergillus versicolor [28] = experiment: Antifungal activity against Aspergillus versicolor ATCC 11730 treated for 72 hrs followed by sub-cultivated for 5 days by serial dilution method; type: functional; summary of the method: as §3
Escherichia coli [29] = experiment: Antibacterial activity against Escherichia coli ATCC 35210 treated for 24 hrs followed by sub-cultivated for 72 hrs by micro dilution method; type: functional; summary of the method: as §2
Aspergillus fumigatus [30] = experiment: Antifungal activity against Aspergillus fumigatus human isolate treated for 72 hrs followed by sub-cultivated for 5 days by serial dilution method; type: functional; summary of the method: as §3
Talaromyces funiculosus [31] = experiment: Antifungal activity against Penicillium funiculosum ATCC 36839 after 72 hrs by serial dilution method; type: functional; conditions: ATCC 36839, 72 h; summary of the method: as §4
Pseudomonas aeruginosa [32] = experiment: Antibacterial activity against Pseudomonas aeruginosa ATCC 27853 treated for 24 hrs followed by sub-cultivated for 72 hrs by micro dilution method; type: functional; summary of the method: as §2

Row | MIC (Bacillus cereus [1]) | MIC (Enterobacter cloacae [2]) | MIC (Pseudomonas aeruginosa [5]) | MIC (Micrococcus flavus [7]) | MIC (Listeria monocytogenes [8]) | MIC (Fulvia fulva [9]) | MIC (Escherichia coli [11]) | MIC (Aspergillus versicolor [12]) | MIC (Aspergillus niger [16]) | MIC (Aspergillus fumigatus [18]) | MIC (Staphylococcus aureus [20]) | Structure (SMILES) | MBC (Enterobacter cloacae [3]) | MFC (Aspergillus flavus [4]) | MFC (Trichoderma viride [6]) | MFC (Fulvia fulva [10]) | MFC (Aspergillus niger [13]) | MFC (Penicillium ochrochloron [14]) | MBC (Bacillus cereus [15]) | MFC (Talaromyces funiculosus [17]) | MBC (Micrococcus flavus [19]) | further results
1 | 260 µM (≈ 100 µg/mL) | 650 µM (≈ 250 µg/mL) | 650 µM (≈ 250 µg/mL) | 650 µM (≈ 250 µg/mL) | 650 µM (≈ 250 µg/mL) | 260 µM (≈ 100 µg/mL) | 650 µM (≈ 250 µg/mL) | 130 µM (≈ 50 µg/mL) | 130 µM (≈ 50 µg/mL) | 130 µM (≈ 50 µg/mL) | 260 µM (≈ 100 µg/mL) | CCCn1c(Cc2cc(OC)c(OC)cc2S(=O)(=O)N(C)C)n[nH]c1=O | 780 µM (≈ 300 µg/mL) | 260 µM (≈ 100 µg/mL) | 130 µM (≈ 50 µg/mL) | 260 µM (≈ 100 µg/mL) | 260 µM (≈ 100 µg/mL) | 390 µM (≈ 150 µg/mL) | 650 µM (≈ 250 µg/mL) | 260 µM (≈ 100 µg/mL) | 650 µM (≈ 250 µg/mL) | MBC (Salmonella typhimurium [21]): 650 µM (≈ 250 µg/mL); MBC (Listeria monocytogenes [22]): 780 µM (≈ 300 µg/mL); MIC (Penicillium ochrochloron [23]): 130 µM (≈ 50 µg/mL); MBC (Staphylococcus aureus [24]): 390 µM (≈ 150 µg/mL); MIC (Trichoderma viride [25]): 70 µM (≈ 26.9 µg/mL); MIC (Aspergillus flavus [26]): 130 µM (≈ 50 µg/mL); MIC (Salmonella typhimurium [27]): 650 µM (≈ 250 µg/mL); MFC (Aspergillus versicolor [28]): 390 µM (≈ 150 µg/mL); MBC (Escherichia coli [29]): 650 µM (≈ 250 µg/mL); MFC (Aspergillus fumigatus [30]): 260 µM (≈ 100 µg/mL); MIC (Talaromyces funiculosus [31]): 130 µM (≈ 50 µg/mL); MBC (Pseudomonas aeruginosa [32]): 780 µM (≈ 300 µg/mL)
2 | 260 µM (≈ 100 µg/mL) | 390 µM (≈ 150 µg/mL) | 390 µM (≈ 150 µg/mL) | 390 µM (≈ 150 µg/mL) | 390 µM (≈ 150 µg/mL) | 260 µM (≈ 100 µg/mL) | 390 µM (≈ 150 µg/mL) | 130 µM (≈ 50 µg/mL) | 260 µM (≈ 100 µg/mL) | 30 µM (≈ 11.5 µg/mL) | 390 µM (≈ 150 µg/mL) | COc1cc(Cc2n[nH]c(=O)n2C(C)C)c(S(=O)(=O)N(C)C)cc1OC | 390 µM (≈ 150 µg/mL) | 390 µM (≈ 150 µg/mL) | 70 µM (≈ 26.9 µg/mL) | 260 µM (≈ 100 µg/mL) | 390 µM (≈ 150 µg/mL) | 390 µM (≈ 150 µg/mL) | 780 µM (≈ 300 µg/mL) | 260 µM (≈ 100 µg/mL) | 390 µM (≈ 150 µg/mL) | MBC (Salmonella typhimurium [21]): 390 µM (≈ 150 µg/mL); MBC (Listeria monocytogenes [22]): 390 µM (≈ 150 µg/mL); MIC (Penicillium ochrochloron [23]): 130 µM (≈ 50 µg/mL); MBC (Staphylococcus aureus [24]): 390 µM (≈ 150 µg/mL); MIC (Trichoderma viride [25]): 30 µM (≈ 11.5 µg/mL); MIC (Aspergillus flavus [26]): 260 µM (≈ 100 µg/mL); MIC (Salmonella typhimurium [27]): 390 µM (≈ 150 µg/mL); MFC (Aspergillus versicolor [28]): 390 µM (≈ 150 µg/mL); MBC (Escherichia coli [29]): 390 µM (≈ 150 µg/mL); MFC (Aspergillus fumigatus [30]): 130 µM (≈ 50 µg/mL); MIC (Talaromyces funiculosus [31]): 260 µM (≈ 100 µg/mL); MBC (Pseudomonas aeruginosa [32]): 390 µM (≈ 150 µg/mL)
